Assays:
Rat IV PBL = format: in vivo; details: compared to 4
[1] = Rat brain homogenate binding; format: in vitro ADME; details: compared to 4
[2] = Rat microsomal intrinsic clearance / predicted hepatic clearance; format: in vitro ADME; details: predicted hepatic clearance from rat microsomal intrinsic clearance
[3] = Human microsomal intrinsic clearance / predicted hepatic clearance; format: in vitro ADME; details: compared to 4
human mGlu1 = human mGlu1 (Homo sapiens, UniProt Q13255); assay: Calcium mobilization mGlu1 PAM assay; format: cell-based
Outline: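 Calcium mobilization read-out on human mGlu1. Test compounds were first triaged in a 10 μM single-point screen with an EC20 concentration of glutamate. Those selected then got full concentration-response curves. Values are the average of three independent experiments, each run in triplicate.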

Sequence of human mGlu1 (Q13255 19-1194): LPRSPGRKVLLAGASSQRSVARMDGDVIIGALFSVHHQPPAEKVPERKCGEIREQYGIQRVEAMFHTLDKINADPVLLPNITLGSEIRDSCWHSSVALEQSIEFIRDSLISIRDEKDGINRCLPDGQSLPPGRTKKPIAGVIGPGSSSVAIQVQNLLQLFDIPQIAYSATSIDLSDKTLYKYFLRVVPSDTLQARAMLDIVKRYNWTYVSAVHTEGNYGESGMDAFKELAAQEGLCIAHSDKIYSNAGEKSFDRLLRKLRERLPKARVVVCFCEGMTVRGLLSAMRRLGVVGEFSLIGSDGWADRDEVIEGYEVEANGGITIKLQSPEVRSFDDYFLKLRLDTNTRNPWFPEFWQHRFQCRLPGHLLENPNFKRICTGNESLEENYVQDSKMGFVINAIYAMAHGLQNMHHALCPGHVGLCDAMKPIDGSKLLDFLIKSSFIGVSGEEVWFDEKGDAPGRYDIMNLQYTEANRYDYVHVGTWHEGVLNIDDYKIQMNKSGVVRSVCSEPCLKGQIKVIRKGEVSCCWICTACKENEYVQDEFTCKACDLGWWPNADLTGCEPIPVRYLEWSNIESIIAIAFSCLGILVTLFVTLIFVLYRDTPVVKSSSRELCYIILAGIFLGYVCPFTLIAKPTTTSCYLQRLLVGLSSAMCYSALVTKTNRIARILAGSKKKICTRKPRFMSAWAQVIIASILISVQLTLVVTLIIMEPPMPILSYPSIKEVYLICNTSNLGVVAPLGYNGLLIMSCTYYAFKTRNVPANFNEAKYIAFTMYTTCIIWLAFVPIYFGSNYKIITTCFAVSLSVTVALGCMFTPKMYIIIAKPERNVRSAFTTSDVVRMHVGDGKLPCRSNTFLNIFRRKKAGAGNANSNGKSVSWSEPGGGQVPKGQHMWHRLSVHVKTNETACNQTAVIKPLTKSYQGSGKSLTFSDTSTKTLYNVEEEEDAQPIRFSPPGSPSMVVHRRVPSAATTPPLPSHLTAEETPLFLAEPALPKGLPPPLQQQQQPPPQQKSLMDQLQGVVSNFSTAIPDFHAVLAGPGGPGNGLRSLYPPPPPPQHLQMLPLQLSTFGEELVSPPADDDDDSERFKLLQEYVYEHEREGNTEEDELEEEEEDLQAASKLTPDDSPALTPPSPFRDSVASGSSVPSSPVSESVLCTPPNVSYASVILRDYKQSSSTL

SMILES | fold improvement in Kp (CNS exposure) over 4 (Rat IV PBL) | Rat CLhep [2] [mL/min/kg] | mGlu1 PAM activity in words (human mGlu1) | also measured
N#Cc1csc(NC(=O)C2c3ccccc3Oc3ccccc32)n1 [9a] | ~ 4 fold | 62.2 | – | enhancement of free drug in brain [1]: > 10 fold; reduction of human microsomal intrinsic clearance [3]: ~ 50%
CC(C)c1csc(NC(=O)C2c3ccccc3Oc3ccccc32)n1 [9b] | ~ 3 fold | 64 | – | –
O=C(Nc1nc2ccccc2s1)C1c2ccccc2Oc2ccccc21 [9f] | – | – | – | fold increase in potency on replacing thiazole 9e (human mGlu1; 9f versus 9e): ~3 fold
Cc1nc(NC(=O)C2c3ccccc3Oc3ccccc32)sc1C [9g] | – | – | weak PAM activity | –
O=C(Nc1ccccn1)C1c2ccccc2Oc2ccccc21 [9h] | – | – | moderate activity | –

Source: publication PMC4833523 (Bioorganic & medicinal chemistry letters, 2016)
